As usually defined, the pIC50 is the IC50 on a negative log10 scale, so that one unit is a factor of ten. In general, half-life refers to how long it takes for the measured level to halve. High values mean slow loss, low ones fast loss.

pIC50: −log10 of the molar value.

Series [1] concerns the target Mitogen-activated protein kinase 13 (Homo sapiens) (UniProt O15264). Briefly: Residual activity at human SAPK4 at 10 uM in presence of 10 uM ATP relative to control. In short, it runs like this: (§1)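 Single-concentration counter-screen across a panel of 80 Ser/Thr and Tyr protein kinases. Compound was tested at 10 µM with ATP at 10 µM. Activity remaining in each kinase is expressed relative to control.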

For series [2], the target named is Protein kinase C beta type (Homo sapiens) (UniProt P05771). The experiment in a line: Residual activity at human PKCbeta2 at 10 uM in presence of 10 uM ATP relative to control. In short, it runs like this: as §1
Series [3] concerns the target Tyrosine-protein kinase ABL2 (Mus musculus) (UniProt Q4JIM5). The experiment in a line: Residual activity at mouse Arg at 10 uM in presence of 10 uM ATP relative to control. In outline: as §1
Series [4] addresses RAC-alpha serine/threonine-protein kinase (Homo sapiens) (UniProt P31749). The experiment in a line: Residual activity at human PKBalpha at 10 uM in presence of 10 uM ATP relative to control. In outline: as §1
The target in series [5] is T1, Phosphatidylinositol 4,5-bisphosphate 3-kinase catalytic subunit delta isoform (Homo sapiens, UniProt O00329).
T1 sequence (O00329 whole entry): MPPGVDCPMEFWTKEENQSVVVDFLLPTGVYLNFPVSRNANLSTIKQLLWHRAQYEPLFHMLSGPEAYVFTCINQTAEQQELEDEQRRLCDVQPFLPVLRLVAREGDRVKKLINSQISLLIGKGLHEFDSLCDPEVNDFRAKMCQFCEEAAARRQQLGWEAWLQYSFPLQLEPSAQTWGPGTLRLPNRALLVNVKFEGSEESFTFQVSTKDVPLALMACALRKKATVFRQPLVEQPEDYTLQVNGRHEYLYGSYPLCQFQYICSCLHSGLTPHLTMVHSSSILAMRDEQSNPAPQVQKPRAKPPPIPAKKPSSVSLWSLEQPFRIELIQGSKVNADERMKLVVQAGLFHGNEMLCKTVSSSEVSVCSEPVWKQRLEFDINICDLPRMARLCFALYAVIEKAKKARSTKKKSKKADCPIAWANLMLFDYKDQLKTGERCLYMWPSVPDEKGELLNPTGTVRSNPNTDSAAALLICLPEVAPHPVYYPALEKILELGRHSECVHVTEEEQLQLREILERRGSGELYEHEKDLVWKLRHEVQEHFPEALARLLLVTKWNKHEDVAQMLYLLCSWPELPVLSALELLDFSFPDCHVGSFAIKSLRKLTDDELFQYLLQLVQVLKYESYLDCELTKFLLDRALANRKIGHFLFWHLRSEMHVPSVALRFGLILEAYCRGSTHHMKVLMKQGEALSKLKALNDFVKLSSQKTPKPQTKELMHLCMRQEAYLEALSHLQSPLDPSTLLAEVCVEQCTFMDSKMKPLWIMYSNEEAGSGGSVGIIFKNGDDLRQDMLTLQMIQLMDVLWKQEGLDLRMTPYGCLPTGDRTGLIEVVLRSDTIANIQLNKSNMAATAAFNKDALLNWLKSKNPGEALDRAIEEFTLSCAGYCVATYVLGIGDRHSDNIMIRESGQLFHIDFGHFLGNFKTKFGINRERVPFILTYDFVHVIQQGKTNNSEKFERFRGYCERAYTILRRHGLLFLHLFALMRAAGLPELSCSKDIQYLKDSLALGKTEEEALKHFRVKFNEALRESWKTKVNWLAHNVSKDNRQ
The experiment in a line: Inhibition of human PI3Kdelta.

Series [6] concerns the target Cyclin-dependent kinase 1/cyclin B1 (Homo sapiens) (UniProt P06493+P14635). The experiment in a line: Residual activity at human CDK1/CyclinB at 10 uM in presence of 10 uM ATP relative to control. In kind it is protein-complex assay. In short, it runs like this: (§2)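 Panel of Ser/Thr and Tyr protein kinases, each tested with 10 µM compound in the presence of 10 µM ATP; activity expressed relative to control.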

Series [7] is described as follows: Half life in rat at 10 mg/kg, po. The class given is ADME, organism-based. Set-up: dose 10 mg/kg, route oral. As to conditions: in vivo. In short, it runs like this: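 Rats given a single 10 mg/kg dose, intravenously or orally. The compound was given as its potassium salt, prepared with KOH in THF/water, for the in vivo work.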
In series [8] the target is Receptor-type tyrosine-protein kinase FLT3 (Homo sapiens) (UniProt P36888). The experiment in a line: Residual activity at human Flt3 at 10 uM in presence of 10 uM ATP relative to control. In outline:
as §2

For series [9], the target named is Ribosomal protein S6 kinase alpha-2 (Homo sapiens) (UniProt Q15349). The experiment in a line: Residual activity at human Rsk2 at 10 uM in presence of 10 uM ATP relative to control. In outline: as §1
The target in series [10] is Tyrosine-protein kinase SYK (Homo sapiens) (UniProt P43405). Briefly: Residual activity at human Syk at 10 uM in presence of 10 uM ATP relative to control. In short, it runs like this: as §1
Series [11] concerns the target CDK6/cyclin D3 (Homo sapiens) (UniProt P30281+Q00534). Briefly: Residual activity at human CDK6/CyclinD3 at 10 uM in presence of 10 uM ATP relative to control. The class given is protein-complex assay. In outline:
as §2

For series [12], the target named is Cyclin-dependent kinase 5/CDK5 activator 1 (Homo sapiens) (UniProt Q00535+Q15078). Briefly: Residual activity at human CDK5/p35 at 10 uM in presence of 10 uM ATP relative to control. In kind it is protein-complex assay. In short, it runs like this: as §2
Cyclin-dependent kinase 5/CDK5 activator 1 (Homo sapiens), sequence (Q00535 whole entry): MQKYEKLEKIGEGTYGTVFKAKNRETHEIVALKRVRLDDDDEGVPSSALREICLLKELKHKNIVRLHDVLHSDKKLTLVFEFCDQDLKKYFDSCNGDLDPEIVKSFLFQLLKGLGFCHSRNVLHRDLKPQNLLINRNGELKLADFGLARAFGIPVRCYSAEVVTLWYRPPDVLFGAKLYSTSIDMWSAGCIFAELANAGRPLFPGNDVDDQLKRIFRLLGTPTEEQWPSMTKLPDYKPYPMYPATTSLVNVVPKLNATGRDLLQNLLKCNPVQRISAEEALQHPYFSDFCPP
Cyclin-dependent kinase 5/CDK5 activator 1 (Homo sapiens), sequence (Q15078 99-307 partner limits assumed): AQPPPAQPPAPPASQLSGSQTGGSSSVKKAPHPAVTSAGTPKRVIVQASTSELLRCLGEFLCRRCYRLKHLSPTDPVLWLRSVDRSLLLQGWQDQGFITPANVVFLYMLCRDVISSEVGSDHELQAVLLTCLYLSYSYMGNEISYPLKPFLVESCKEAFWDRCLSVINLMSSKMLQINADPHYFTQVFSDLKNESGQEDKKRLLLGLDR
Series [13] deals with Tyrosine-protein kinase Lyn (Homo sapiens) (UniProt P07948). The experiment in a line: Residual activity at human Lyn at 10 uM in presence of 10 uM ATP relative to control. In outline: as §1
Tyrosine-protein kinase Lyn (Homo sapiens), sequence (P07948 2-512 limits assumed): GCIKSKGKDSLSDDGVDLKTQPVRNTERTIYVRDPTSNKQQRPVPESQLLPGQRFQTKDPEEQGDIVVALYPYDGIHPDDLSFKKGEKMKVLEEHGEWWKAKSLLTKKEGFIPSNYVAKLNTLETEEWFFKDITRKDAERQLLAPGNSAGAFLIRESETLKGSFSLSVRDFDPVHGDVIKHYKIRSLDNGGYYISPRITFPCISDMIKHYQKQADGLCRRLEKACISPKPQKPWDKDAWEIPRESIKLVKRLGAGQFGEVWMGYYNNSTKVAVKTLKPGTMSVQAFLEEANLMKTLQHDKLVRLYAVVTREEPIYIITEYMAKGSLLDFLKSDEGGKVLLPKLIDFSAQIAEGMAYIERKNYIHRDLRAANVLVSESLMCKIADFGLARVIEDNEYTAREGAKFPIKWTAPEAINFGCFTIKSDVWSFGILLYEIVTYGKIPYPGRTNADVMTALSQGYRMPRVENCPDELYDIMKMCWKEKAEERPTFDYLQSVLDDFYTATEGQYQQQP
The target of series [14] is Dual specificity mitogen-activated protein kinase kinase 4 (Mus musculus) (UniProt P47809). The experiment in a line: Residual activity at mouse MKK4 at 10 uM in presence of 10 uM ATP relative to control. In short, it runs like this: as §1
Series [15] can be described thus: Metabolism in human microsome after 1 hr. The class given is ADME. As to conditions: microsomes, read-out: Activity.
The target of series [16] is Serine/threonine-protein kinase Chk1 (Homo sapiens) (UniProt O14757). The experiment in a line: Residual activity at human Chk1 at 10 uM in presence of 10 uM ATP relative to control. In outline:
as §2

The target in series [17] is RAF proto-oncogene serine/threonine-protein kinase (Homo sapiens) (UniProt P04049). Briefly: Residual activity at human c-RAF at 10 uM in presence of 10 uM ATP relative to control. In short, it runs like this: as §1
Series [18] has as its target Mitogen-activated protein kinase 14 (Homo sapiens) (UniProt Q16539). Briefly: Residual activity at human SAPK2a at 10 uM in presence of 10 uM ATP relative to control. In short, it runs like this: as §1
Series [19] concerns the target Protein kinase C iota type (Homo sapiens) (UniProt P41743). The experiment in a line: Residual activity at human PKCiota at 10 uM in presence of 10 uM ATP relative to control. In short, it runs like this:
as §1

The test system of a further series is RAW264.7. The experiment in a line: Inhibition of C5a-mediated PKB/Akt phosphorylation in mouse Raw264 macrophage. In kind it is functional, cell-based. In outline:
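Raw-264 murine macrophages starved 3 h in serum-free medium, pretreated 30 min with inhibitor or DMSO, then stimulated 5 min with 50 nM C5a. Phospho-Ser-473 Akt measured by ELISA. Concentration-response; IC50. Mean ± standard deviation of four independent experiments done in triplicate.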

Serine/threonine-protein kinase Chk1 (Homo sapiens), sequence (O14757 whole entry): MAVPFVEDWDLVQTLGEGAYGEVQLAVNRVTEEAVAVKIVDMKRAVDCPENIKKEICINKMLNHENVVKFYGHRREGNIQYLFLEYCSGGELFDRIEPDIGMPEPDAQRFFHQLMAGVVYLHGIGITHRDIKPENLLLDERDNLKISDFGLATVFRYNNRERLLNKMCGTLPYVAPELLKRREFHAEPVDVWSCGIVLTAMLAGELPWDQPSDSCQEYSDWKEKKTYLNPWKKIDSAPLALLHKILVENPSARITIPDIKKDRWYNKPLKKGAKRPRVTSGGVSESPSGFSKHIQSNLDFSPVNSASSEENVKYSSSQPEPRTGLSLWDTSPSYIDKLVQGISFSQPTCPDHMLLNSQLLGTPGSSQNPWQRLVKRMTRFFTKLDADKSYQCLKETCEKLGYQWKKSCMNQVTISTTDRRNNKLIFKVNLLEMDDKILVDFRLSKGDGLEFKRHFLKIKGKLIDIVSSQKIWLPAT
Protein kinase C iota type (Homo sapiens), sequence (P41743 whole entry): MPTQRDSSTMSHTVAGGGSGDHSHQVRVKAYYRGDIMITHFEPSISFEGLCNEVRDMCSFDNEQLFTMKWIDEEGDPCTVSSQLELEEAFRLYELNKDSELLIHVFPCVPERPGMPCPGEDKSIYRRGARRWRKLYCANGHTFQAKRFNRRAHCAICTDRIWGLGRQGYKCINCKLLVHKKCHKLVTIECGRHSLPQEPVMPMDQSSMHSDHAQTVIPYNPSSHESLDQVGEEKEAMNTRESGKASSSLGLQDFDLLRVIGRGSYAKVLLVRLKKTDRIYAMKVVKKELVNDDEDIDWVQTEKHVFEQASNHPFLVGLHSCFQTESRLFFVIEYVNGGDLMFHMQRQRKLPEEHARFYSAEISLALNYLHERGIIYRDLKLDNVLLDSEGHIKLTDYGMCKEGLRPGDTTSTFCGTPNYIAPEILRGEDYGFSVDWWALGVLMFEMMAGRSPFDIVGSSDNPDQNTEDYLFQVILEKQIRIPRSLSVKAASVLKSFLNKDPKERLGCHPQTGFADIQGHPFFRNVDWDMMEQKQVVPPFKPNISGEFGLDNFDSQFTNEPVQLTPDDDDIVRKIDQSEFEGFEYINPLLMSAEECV
Tyrosine-protein kinase ABL2 (Mus musculus), sequence (Q4JIM5 whole entry): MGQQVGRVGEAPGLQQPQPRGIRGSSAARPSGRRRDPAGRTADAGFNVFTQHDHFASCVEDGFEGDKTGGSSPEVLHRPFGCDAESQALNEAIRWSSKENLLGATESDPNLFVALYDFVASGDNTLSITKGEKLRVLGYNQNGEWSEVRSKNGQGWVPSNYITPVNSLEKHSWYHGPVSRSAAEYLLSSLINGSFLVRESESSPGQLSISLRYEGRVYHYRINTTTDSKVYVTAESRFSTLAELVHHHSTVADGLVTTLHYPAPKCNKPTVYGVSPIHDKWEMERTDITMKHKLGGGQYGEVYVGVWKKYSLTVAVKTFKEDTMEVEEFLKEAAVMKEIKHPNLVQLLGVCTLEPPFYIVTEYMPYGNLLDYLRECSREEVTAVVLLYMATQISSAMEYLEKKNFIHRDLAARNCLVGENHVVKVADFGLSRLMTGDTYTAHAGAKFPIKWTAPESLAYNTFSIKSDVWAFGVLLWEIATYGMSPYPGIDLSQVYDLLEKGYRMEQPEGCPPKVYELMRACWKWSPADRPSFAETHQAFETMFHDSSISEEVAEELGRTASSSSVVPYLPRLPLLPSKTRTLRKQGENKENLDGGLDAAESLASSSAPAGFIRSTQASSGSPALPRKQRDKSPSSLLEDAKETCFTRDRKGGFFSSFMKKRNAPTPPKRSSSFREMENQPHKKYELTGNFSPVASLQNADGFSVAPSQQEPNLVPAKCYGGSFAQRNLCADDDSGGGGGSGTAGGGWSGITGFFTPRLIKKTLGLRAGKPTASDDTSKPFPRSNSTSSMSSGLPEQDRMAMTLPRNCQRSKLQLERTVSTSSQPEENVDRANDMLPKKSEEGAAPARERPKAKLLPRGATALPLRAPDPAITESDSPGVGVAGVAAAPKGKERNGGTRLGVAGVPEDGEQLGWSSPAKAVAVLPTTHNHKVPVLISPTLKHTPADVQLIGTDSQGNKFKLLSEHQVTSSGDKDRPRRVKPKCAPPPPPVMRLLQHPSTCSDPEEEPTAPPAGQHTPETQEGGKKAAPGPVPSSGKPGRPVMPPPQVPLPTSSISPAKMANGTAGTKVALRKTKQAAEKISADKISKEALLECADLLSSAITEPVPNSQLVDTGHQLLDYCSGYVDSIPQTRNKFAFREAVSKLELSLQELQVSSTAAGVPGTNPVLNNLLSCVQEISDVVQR
Mitogen-activated protein kinase 13 (Homo sapiens), sequence (O15264 whole entry): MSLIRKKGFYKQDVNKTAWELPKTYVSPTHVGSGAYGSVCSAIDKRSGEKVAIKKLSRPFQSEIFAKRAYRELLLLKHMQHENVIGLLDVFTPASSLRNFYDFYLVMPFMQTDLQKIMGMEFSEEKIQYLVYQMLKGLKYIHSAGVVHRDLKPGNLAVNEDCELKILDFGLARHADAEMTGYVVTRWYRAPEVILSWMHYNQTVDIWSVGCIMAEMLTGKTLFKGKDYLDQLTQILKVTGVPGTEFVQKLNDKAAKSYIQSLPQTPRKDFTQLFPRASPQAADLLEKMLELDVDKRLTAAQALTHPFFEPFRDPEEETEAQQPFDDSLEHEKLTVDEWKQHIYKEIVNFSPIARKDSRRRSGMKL
Mitogen-activated protein kinase 14 (Homo sapiens), sequence (Q16539 whole entry): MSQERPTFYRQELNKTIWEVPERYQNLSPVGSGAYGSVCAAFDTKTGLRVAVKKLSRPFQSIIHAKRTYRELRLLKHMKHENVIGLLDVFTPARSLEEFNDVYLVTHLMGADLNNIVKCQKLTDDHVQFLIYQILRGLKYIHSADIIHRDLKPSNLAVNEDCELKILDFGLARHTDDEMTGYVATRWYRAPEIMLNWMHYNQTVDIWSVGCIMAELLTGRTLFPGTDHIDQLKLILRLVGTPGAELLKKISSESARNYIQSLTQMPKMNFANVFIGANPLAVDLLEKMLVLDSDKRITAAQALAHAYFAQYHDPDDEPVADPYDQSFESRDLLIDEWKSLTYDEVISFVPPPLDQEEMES
Cyclin-dependent kinase 1/cyclin B1 (Homo sapiens), sequence (P06493 whole entry, looked up): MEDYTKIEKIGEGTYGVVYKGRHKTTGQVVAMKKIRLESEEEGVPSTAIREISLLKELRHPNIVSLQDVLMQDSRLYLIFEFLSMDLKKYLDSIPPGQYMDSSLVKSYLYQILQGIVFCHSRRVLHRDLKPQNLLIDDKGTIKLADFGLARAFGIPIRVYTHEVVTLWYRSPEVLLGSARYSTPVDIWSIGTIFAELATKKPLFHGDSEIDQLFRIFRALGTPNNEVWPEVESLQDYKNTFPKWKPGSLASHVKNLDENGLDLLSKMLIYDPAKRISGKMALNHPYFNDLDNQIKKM
Cyclin-dependent kinase 1/cyclin B1 (Homo sapiens), sequence (P14635 whole entry, looked up): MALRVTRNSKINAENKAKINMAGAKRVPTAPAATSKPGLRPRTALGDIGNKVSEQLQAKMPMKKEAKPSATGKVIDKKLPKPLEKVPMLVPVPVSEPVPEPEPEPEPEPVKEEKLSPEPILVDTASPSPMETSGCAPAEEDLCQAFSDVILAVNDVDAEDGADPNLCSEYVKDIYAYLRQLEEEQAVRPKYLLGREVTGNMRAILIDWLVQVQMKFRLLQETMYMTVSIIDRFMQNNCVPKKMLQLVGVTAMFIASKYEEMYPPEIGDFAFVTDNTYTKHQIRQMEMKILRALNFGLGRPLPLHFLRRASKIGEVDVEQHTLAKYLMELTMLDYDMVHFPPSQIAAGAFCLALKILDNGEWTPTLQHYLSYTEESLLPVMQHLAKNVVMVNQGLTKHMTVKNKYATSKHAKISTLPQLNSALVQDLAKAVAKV

Turning to `O=C1NC(=O)/C(=C/c2ccc(-c3ccc(F)cc3O)o2)S1`, the Activity worked out at 93% in series [1]; 98% in [2]; 85% in series [3]; 97% in series [4]; 80% in series [6]; 93% in [8]. Also, the Activity was 86% in series [9]; 93% in [10]; 89% in series [11]; 83% in [12]; 101% in [13]; 85% in [14]. The Activity was 94% in series [16], 99% in [17], 84% in [18] and 84% in [19]. In addition, the pIC50 in [5] is 4.70; in the series on RAW264.7, 6.64. Also, in series [7], the half-life is 1 h. In addition, in series [15], the metabolised at 1 h was found to be 10%.
